Screening data: PubChem BioAssay, Broad Institute
A selection follows.
PGC1a acetyl up: raises PGC1a acetylation signal in U2OS cells | U2OS PGC1a acetylation AlphaScreen, overnight | activation, % at 15.6 µM | 350,000 tested, 0.21% active;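 active = every replicate reaching activation of at least 50%, whatever the mean replicate activation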;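 also: hits raise the AlphaScreen acetylation signal above neutral controls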
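Incubation: overnight compound treatment, 37 °C. System: U2OS cells transduced with flag-tagged PGC1a and GCN5 acetyltransferase. Detection: AlphaScreen lysate read. Compound: single-point compound dosing.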
G6PC hep suppr: PGC-1a acetylation activators affecting G6PC expression in hepatocytes; G6PC suppression (normalized activity, % of positive control; higher = more suppression), % at 26 µM; 240 tested, under 10 active; shares compounds with PGC1a acetyl up; primary mouse hepatocytes, G6PC mRNA qPCR, forskolin;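 active = dose curves showing G6PC suppression whose half-maximal dose is at most twice the top valid dose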;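 also: G6PC expression relative to GAPDH housekeeping gene as delta delta Ct; 0% = median of neutral control wells and 100% = median of positive control wells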
PCK1 hep suppr: PGC-1a acetylation activator altering hepatocyte PCK1 expression | primary mouse hepatocytes, PCK1 mRNA qPCR, forskolin-stimulated | shares compounds with PGC1a acetyl up | 230 tested, under 10 active | PCK1 expression decrease, unspecified at 26 µM | AID 743465;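 active = compounds lowering PCK1 expression whose fitted half-maximal concentration is at most twice the top tested dose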;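 also: values are delta delta Ct of PCK1 relative to GAPDH; higher delta delta Ct means lower PCK1 expression so positive values indicate hits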
PGC1a hep suppr: hepatocyte PGC-1a expression change via PGC-1a acetylation activation | 240 tested, under 10 active | shares compounds with PGC1a acetyl up | max activity (PGC-1a expression decrease), % | primary mouse hepatocytes, PGC-1a mRNA qPCR, forskolin; top dose 26 µM;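 active = compound lowering PGC-1a expression with fitted half-maximal concentration at most twice its top tested dose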;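 also: 0% = neutral control wells median and 100% = positive control wells median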
Active calls of the source: *; i = inactive.

SMILES | PGC1a acetyl up | others
C[C@@H]1O[C@@H](O[C@@H]2C=C3CCC4C(CC[C@]5(C)[C@@H](c6ccc(=O)oc6)CC[C@]45O)[C@@]3(C)CC2)[C@H](O)[C@H](O)[C@H]1O (stereo not given in full) | -60
COc1ccc(Oc2cc(NC(=O)c3nn(C)cc3[N+](=O)[O-])cc([N+](=O)[O-])c2)cc1 | -78
CC(N)C(=O)NC1C2C(=C(O)CC(O)C2O)C(=O)OC1(C)C(Cl)Cl (stereo not given) | -74
O=c1[nH]c(=S)n(Cc2ccco2)c(O)c1C=NCc1cccs1 | -41
C[C@H]1CCC/C=C/[C@@H]2C[C@H](O)C[C@H]2[C@H](O)/C=C/C(=O)O1 | -69
CC(C)(C)n1nnnc1C(CCc1ccccc1)N1CCC2(CC1)C(=O)NCN2c1ccccc1 (stereo not given) | 71*
CC(=O)OC1CC(OC2C(O)CC(OC3C(O)CC(OC4CCC5(C)C(CCC6C5CCC5(C)C(C7=CC(=O)OC7)CCC65O)C4)OC3C)OC2C)OC(C)C1OC1OC(CO)C(O)C(O)C1O (stereo not given) | -56
C=C1C(=O)O[C@@H]2C[C@@H](C)[C@@H]3C=CC(=O)[C@@]3(C)[C@@H](O)[C@H]12 | -47
CN(C)CCN=Cc1c(O)n(Cc2ccco2)c(=O)[nH]c1=O | 82*
CCn1cc(C(=O)N2CCOCC2)c2ccccc21 | -59
CCOC(=O)C1=Nc2ccccc2/C1=C\c1c(O)n(C)c(=O)n(C)c1=O | -43
CC1CCCN(CC(=O)N2CCCc3ccccc32)C1 (stereo not given) | -43
C[C@@H]1C[C@@H]([C@H](O)CC2CC(=O)NC(=O)C2)C(=O)[C@@H](C)C1 | -73
CCOc1ccc(-c2cc(C)[n+](CCc3ccc(OC)c(OC)c3)c(-c3ccc(OCC)cc3)c2)cc1 | 230*
COc1cccc(C(c2nnnn2C2CCCCC2)N2CCC3(CC2)C(=O)NCN3c2ccccc2)c1OC (stereo not given) | 72*
CC1OC(OC2CC(O)C3(CO)C4C(O)CC5(C)C(C6=CC(=O)OC6)CCC5(O)C4CCC3(O)C2)C(O)C(O)C1O (stereo not given) | -81
CC(=O)c1c(C)n(C2CCCCC2)c2ccc(O)cc12 | -55
CNc1cc(Cl)c2nonc2c1[N+](=O)[O-] | -68
CC(=O)O[C@H]1C[C@@H]2OC3C=C(C)CCC3(C)[C@@]1(C)[C@@]21CO1 (stereo not given in full) | -84
CC12CCC(O)CC1CCC1C2CCC2(C)C(C3=CC(=O)OC3)CCC12O (stereo not given) | -80
CC1CC(C)(O)CC(C(O)CC2CC(=O)NC(=O)C2)C1=O (stereo not given) | -77
CN1CCN(c2ccc([N+](=O)[O-])c3no[n+]([O-])c23)CC1 | -63
COc1ccc(-n2nnnc2C(CCc2ccccc2)N2CCC(n3c(=O)[nH]c4ccccc43)CC2)cc1 (stereo not given) | -55
CCC1(OC(=O)CN)C(=O)OCc2c1cc1n(c2=O)Cc2cc3ccccc3nc2-1 (stereo not given) | -43
CSCCC(c1nnnn1-c1c(C)cccc1C)N1CCC(n2c(=O)[nH]c3ccccc32)CC1 (stereo not given) | 89* | G6PC hep suppr=i;PCK1 hep suppr=775;PGC1a hep suppr=149
Cc1ccc(CS(=O)(=O)CCC(=O)N2CCC3(CC2)OCCO3)cc1 | -44
CCC1CN2CCc3cc(OC)c(OC)cc3C2CC1CC1NCCc2c1[nH]c1ccc(O)cc21 (stereo not given) | -70
Oc1ccc2c3c1O[C@H]1[C@@H](O)CC[C@@]4(O)[C@@H](C2)N(CC2CCC2)CC[C@]314 | -57
CCCCN1C(=O)NC(=O)C2(Cc3c(nc4c(C)cccn4c3=O)N3CCc4ccccc4C32)C1=O (stereo not given) | 68*
CC(=O)OC1C(O)C(C)OC(OC2C(OC(=O)C3CCC4C(C3)OC3(CC(OC(=O)/C=C/c5ccccc5)C(C)CO3)C43CO3)OC(C)C(O)C2OC(C)=O)C1O (stereo not given) | -78
